According to ChEMBL document CHEMBL1671809, “Discovery of phosphoric acid mono-{2-[(E/Z)-4-(3,3-dimethyl-butyrylamino)-3,5-difluoro-benzoylimino]-thiazol-3-ylmethyl} ester (Lu AA47070): a phosphonooxymethylene prodrug of a potent and selective hA(2A) receptor antagonist” (J Med Chem, 2011):

Experiments:
[1] = Protein binding in human serum at 1 uM after 60 mins by LC/MS-MS; type: ADME, cell-free; conditions: read-out: PPB (converted)
Cytochrome P450 3A4 = Cytochrome P450 3A4 (Homo sapiens, UniProt P08684); experiment: Inhibition of recombinant CYP3A4 after 30 mins; type: ADME
Sequence of Cytochrome P450 3A4 (P08684 whole entry): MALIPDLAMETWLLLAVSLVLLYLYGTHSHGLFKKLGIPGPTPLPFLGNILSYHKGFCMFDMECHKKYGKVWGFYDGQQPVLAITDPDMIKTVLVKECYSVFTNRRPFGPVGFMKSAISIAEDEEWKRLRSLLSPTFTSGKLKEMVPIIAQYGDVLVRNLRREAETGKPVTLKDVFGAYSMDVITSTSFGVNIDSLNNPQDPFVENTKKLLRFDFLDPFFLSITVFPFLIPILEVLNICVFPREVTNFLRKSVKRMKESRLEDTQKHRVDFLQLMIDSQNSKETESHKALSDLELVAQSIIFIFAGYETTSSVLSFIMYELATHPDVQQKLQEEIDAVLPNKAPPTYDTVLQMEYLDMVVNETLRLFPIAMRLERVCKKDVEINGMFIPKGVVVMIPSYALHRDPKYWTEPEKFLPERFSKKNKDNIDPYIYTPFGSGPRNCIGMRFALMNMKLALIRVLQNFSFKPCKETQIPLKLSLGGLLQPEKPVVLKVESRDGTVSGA
Outline: (§1)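 Recombinant CYP supersomes incubated in phosphate buffer with eight compound concentrations (40-0.02 μM) and fluorogenic substrates. CYP3A4: resorufin benzyl ether 100 μM, 30 min. Fluorescent metabolite read; IC50 relative to uninhibited controls.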

[2] = Plasma clearance in Sprague-Dawley rat at 0.5 mg/kg, iv and 1 mg/kg, po; type: ADME, organism-based
Outline: (§2)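 Awake Sprague-Dawley rats carrying a carotid catheter were dosed with 0.5 mg/kg iv or 1 mg/kg po in aqueous 25% cremophore, n = 3 per route. Ten 100 μL blood samples were collected automatically over 20 h. Plasma was assayed by HTLC-MS/MS. Parameters came from a two-compartment model with first-order absorption (po) and elimination.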

[3] = Apparent permeability from basolateral to apical side in human Caco2 cells at 1 uM after 21 to 28 days; type: ADME, cell-based; conditions: caco-2
Outline: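 Caco-2 cells grown 21-28 days on permeable filters. A 2 mM DMSO stock was diluted into Hanks-HEPES pH 7.4. Dosing solution went into the apical (A-B) or basolateral (B-A) chamber, and the opposite chamber was sampled over 240 min with buffer replacement. Efflux ratio = Papp,B-A/Papp,A-B. Mean ± SD, n = 3.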

Cytochrome P450 2D6 = Cytochrome P450 2D6 (Homo sapiens, UniProt P10635); experiment: Inhibition of recombinant CYP2D6 after 45 mins; type: ADME
Sequence of Cytochrome P450 2D6 (P10635 whole entry): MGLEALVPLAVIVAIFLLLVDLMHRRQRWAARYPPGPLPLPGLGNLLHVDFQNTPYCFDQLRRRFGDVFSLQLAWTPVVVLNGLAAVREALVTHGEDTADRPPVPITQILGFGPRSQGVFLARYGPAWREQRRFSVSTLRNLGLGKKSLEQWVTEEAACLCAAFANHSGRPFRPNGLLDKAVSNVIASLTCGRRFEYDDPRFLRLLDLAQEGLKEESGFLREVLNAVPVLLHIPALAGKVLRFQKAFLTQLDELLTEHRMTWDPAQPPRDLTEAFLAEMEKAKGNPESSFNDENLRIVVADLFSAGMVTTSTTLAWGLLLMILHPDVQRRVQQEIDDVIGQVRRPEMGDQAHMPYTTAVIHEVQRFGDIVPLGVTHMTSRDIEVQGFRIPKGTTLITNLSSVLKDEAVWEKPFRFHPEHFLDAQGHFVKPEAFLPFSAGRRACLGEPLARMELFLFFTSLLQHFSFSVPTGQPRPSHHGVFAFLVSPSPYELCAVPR
Outline: as §1, with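 “substrates. CYP1A2: 7-ethoxy-3-cyanocoumarin 10 μM, 28 min. CYP2C19: same substrate 50 μM, 45 min. CYP2D6: AMMC 3 μM, 45 min.” for “substrates.”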

[4] = Terminal half life in Sprague-Dawley rat at 0.5 mg/kg, iv and 1 mg/kg, po; type: ADME, organism-based; conditions: in vivo; outline: as §2
Mus musculus = experiment: Displacement of [3H]SCH58261 from po dosed NMRI mouse striatum by liquid scintillation counting; type: functional
[5] = Protein binding in dog serum at 1 uM after 60 mins by LC/MS-MS; type: ADME, cell-free, Canis lupus familiaris; conditions: read-out: PPB (converted)
Hepatocyte = experiment: Intrinsic clearance in rat hepatocytes at 0.2 uM after 60 mins; type: ADME, cell-based, Liver; conditions: 1 h
Outline: (§3)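 Pooled cryopreserved hepatocytes: human (three donors), male Sprague-Dawley rat (two donors), male beagle dog (two donors). Cells at 10^6/mL in DMEM with 5 mM HEPES, 37 C, 15 min preincubation; compound at 0.2 μM. Samples at 0-60 min, depletion by LC-MS/MS. t1/2 scaled to CLint with 120 (human, rat) or 240 (dog) million cells/g liver. n = 1.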

[6] = Intrinsic clearance in dog hepatocytes at 0.2 uM after 60 mins; type: ADME, cell-based, Canis lupus familiaris, Liver, Hepatocyte; conditions: 1 h; outline: as §3
Rattus norvegicus = experiment: Cmax in Sprague-Dawley rat at 1 mg/kg, po; type: ADME, organism-based; set-up: dose 1 mg/kg, route oral; conditions: in vivo; outline: as §2
[7] = Oral bioavailability in Sprague-Dawley rat at 1 mg/kg; type: ADME, organism-based; conditions: in vivo; outline: as §2
[8] = Volume of distribution at steady state in Sprague-Dawley rat at 0.5 mg/kg, iv and 1 mg/kg, po; type: ADME, organism-based; conditions: in vivo, read-out: Vdss; outline: as §2
[9] = Primary phase half life in Sprague-Dawley rat at 0.5 mg/kg, iv and 1 mg/kg, po; type: ADME, organism-based; conditions: in vivo; outline: as §2
[10] = Tmax in Sprague-Dawley rat at 1 mg/kg, po; type: ADME, organism-based; set-up: dose 1 mg/kg, route oral; conditions: in vivo; outline: as §2
Homo sapiens = species on record: Homo sapiens; experiment: Selectivity ratio of Ki for human adenosine A1 receptor to Ki for human adenosine A2A receptor
Adenosine receptor A3 = biological target: T1, Adenosine receptor A3 (Homo sapiens, UniProt P0DMS8); experiment: Displacement of [3H]-AB-MECA from human recombinant adenosine A3 receptor expressed in CHO-K1 cells after 60 mins; type: cell-based
T1 sequence (P0DMS8 whole entry): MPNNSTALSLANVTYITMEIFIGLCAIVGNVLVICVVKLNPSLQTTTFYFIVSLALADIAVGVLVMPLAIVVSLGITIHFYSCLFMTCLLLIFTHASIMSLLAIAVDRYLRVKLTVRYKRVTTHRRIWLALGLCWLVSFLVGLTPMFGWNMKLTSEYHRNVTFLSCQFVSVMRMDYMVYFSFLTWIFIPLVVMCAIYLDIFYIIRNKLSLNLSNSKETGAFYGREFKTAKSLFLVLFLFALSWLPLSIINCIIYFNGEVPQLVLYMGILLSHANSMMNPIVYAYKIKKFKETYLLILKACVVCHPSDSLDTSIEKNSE

Cytochrome P450 2C19 = Cytochrome P450 2C19 (Homo sapiens, UniProt P33261); experiment: Inhibition of recombinant CYP2C19 after 45 mins; type: ADME
Sequence of Cytochrome P450 2C19 (P33261 whole entry): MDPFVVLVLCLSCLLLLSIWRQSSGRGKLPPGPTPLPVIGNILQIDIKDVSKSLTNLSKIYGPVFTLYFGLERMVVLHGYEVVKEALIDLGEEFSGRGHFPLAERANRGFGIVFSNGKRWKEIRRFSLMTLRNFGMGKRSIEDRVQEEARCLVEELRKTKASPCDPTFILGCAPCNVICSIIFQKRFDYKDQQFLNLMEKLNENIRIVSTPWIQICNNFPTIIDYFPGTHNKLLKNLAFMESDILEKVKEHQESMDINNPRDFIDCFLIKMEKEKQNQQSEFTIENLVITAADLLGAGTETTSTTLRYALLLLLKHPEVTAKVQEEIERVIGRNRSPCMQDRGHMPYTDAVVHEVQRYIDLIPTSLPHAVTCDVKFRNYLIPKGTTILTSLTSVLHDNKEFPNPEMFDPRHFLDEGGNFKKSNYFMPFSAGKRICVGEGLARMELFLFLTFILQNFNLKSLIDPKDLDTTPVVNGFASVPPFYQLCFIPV
Outline: as §1, with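 “substrates. CYP1A2: 7-ethoxy-3-cyanocoumarin 10 μM, 28 min. CYP2C19: same substrate 50 μM, 45 min. CYP2D6: AMMC 3 μM, 45 min.” for “substrates.”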

## CC(C)(C)CC(=O)Nc1c(F)cc(C(=O)Nc2nccs2)cc1F
[1]
  fraction unbound at 1 h, 1 µM: 0.15
Cytochrome P450 3A4
  IC50: > 40 µM
[2]
  clearance: 5 mL/min/kg
[3]
  Papp B→A at 1 µM: 67 ×10⁻⁶ cm/s
Cytochrome P450 2D6
  IC50: > 40 µM
[4]
  half-life: 7.8 h
Mus musculus
  Activity: Dose-dependent effect
  ED50: 1.1 mg/kg
[5]
  fraction unbound at 1 h, 1 µM: 0.13
Hepatocyte
  CL: 12 mL/min
[6]
  CL: 346 mL/min
Rattus norvegicus
  Cmax: 878 ng/mL
[7]
  bioavailability: 88%
[8]
  Vd: 1 L/kg
[9]
  half-life: 1.2 h
[10]
  Tmax: 0.5 h
Homo sapiens
  Ratio Ki: 69
Adenosine receptor A3
  Ki: > 10 µM
Cytochrome P450 2C19
  IC50: > 40 µM
